From PubChem BioAssay
Only some compounds are listed: those with a hit (about 3.7% of all), similar ones and a draw of the others.
aDG glyco act – activators of alpha-DG glycosylation, primary screen, uHTS, Pro5-aDG cells, AlphaScreen. alpha-DG glycosylation AlphaScreen (IIH6); 0% Pro5, 100% B10-LARGE cell signal. AID 624168, 2012. actives 0.22% (n = 360,000). activation, % at 10 µM;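 active = activation of at least 8% versus controls, or a plate z-score of at least 8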;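 note: Pro5 are CHO cells carrying HIG-tagged alpha-DG that lacks glycosylation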
proCasp3 act – activators of human procaspase-3 D3A mutant, primary screen, biochemical, absorbance, PC-3 D3A mutant, single concentration; activation, % at 8.5 µM; actives 0.11% (n = 330,000); recombinant procaspase-3 D3A, Ac-DEVD-pNA absorbance 405 nm; Caspase-3 (Homo sapiens), P42574; AID 463141, 2010;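 active = activation above the mean of all tested compounds plus 3 SD, cut at about 21% in these data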;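 note: 0% = DMSO alone and 100% = DMSO wells spiked with extra 5 µM PC-3 D3A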
Target sequence (P42574 whole entry D9A/D28A/D175A): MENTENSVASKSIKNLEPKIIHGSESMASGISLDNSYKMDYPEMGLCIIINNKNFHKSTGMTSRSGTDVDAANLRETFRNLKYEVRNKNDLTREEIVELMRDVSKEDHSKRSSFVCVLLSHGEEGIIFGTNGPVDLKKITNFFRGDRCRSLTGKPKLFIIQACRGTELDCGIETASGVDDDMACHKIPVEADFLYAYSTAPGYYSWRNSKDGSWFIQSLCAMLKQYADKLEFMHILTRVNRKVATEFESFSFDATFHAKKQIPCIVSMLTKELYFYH
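Assay system – Procaspase-3 D3A mutant, all three cleavage aspartates alanine · Controls – DMSO-only low control, 5 µM PC-3 D3A high control · Schedule – 1 h compound preincubation, 2 h substrate hydrolysis at 25 °C · Signal – 405 nm absorbance of p-nitroaniline, reads at 0 and 120 min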
NR3A LBD binder – binders of NR3A ligand-binding domain, primary screen, biophysical, differential scanning fluorimetry, uHTS | NR3A LBD differential scanning fluorimetry, Tm shift; 0% = protein alone, 100% = glycine-bound protein | Glutamate receptor ionotropic, NMDA 3A (GRIN3A) ligand-binding domain | actives 2.5% (n = 340,000) | Tm shift relative to glycine control, % at 25 µM;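 active = melting temperature shift of at least 10% of the positive control shift, at one fixed dose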
procasp7 counter – procaspase-7 activators, primary screen, counter-screen for procaspase-3 activator project, biochemical, absorbance, HTS, human; Caspase-7 (Homo sapiens), P55210; recombinant procaspase-7, Ac-DEVD-pNA absorbance 405 nm; D23A/D198A/D206A triple mutant, cannot self-cleave; scale: DMSO 0, 5 µM enzyme 100; activation, % at 8.5 µM; actives 0.093% (n = 330,000); AID 463210, 2010;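 active = percent activation above the screen-wide mean plus 3 SD, cut at about 25% in these data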
Target sequence (P55210 whole entry D23A/D198A/D206A): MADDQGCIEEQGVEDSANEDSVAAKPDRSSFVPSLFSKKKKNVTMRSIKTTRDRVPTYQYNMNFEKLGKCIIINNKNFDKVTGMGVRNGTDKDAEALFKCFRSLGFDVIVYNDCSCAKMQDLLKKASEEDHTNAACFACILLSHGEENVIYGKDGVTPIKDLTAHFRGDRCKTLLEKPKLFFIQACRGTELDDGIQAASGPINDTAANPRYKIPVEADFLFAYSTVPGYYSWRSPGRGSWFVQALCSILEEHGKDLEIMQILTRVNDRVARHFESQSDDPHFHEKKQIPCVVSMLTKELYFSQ
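System: Uncleavable procaspase-7 mutant enzyme; Amount: 2 µM procaspase-7 mutant as dispensed; Schedule: 1 h compound preincubation, 2 h substrate cleavage, 25 °C; Measured by: 405 nm absorbance of p-nitroaniline; Evaluation: percent activation from buffer-corrected 0–120 min absorbance change; Control set: low DMSO alone, high DMSO plus 5 µM PC-7.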
MPTP block – mitochondrial permeability transition pore inhibitors, primary screen, biochemical, isolated mouse mitochondria, absorbance | Ca2+ swelling absorbance, 30 min | actives 1.4% (n = 360,000) | inhibition, % at 10 µM | AID 602449, 2012;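 active = inhibition of 50% or more, scaled per plate between neutral and stimulator controls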;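 note: 0% = DMSO wells given calcium and 100% = 1 mM EGTA wells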
Starred values were filed as active, the others as inactive.

What do the screens show for `COc1cc([N+](=O)[O-])ccc1NC(=O)CN1C(=O)NC2(CCCCC2C)C1=O` (configuration not stated)?
aDG glyco act: 0; NR3A LBD binder: -1; MPTP block: 1

Results for Cc1ccc(NC(=O)CCn2c(=O)c3cccn3c3ccccc32)cc1C ?
aDG glyco act: 0; proCasp3 act: 12; NR3A LBD binder: -8; procasp7 counter: 4; MPTP block: -3

What do the screens show for `CCOc1ccc(NC(=O)C(C)Oc2ccccc2C(=O)Nc2ccc(C)c(Cl)c2)cc1` (configuration not stated)?
aDG glyco act: 0; proCasp3 act: 5; NR3A LBD binder: 26*; procasp7 counter: -10; MPTP block: 39

Results for Cc1cccc(CN2CCN(C3CN(Cc4cn(Cc5ccccc5C(F)(F)F)nn4)S(=O)(=O)C3)CC2)c1 (configuration not stated) ?
aDG glyco act: 0; MPTP block: -1

How did Cc1cc2c(cc1C)-n1nnnc1C(N(C)CCc1ccccc1)C(=O)N2 (configuration not stated) do in these assays?
aDG glyco act: 0; MPTP block: 0

Results for CNC(=S)N(Cc1ccc(OC)cc1)C1CC(=O)N(c2ccc(OC)cc2)C1=O (configuration not stated) ?
aDG glyco act: 0; proCasp3 act: -10; NR3A LBD binder: 18*; procasp7 counter: -12; MPTP block: -1

Results for Cc1ccc(NC(=O)CSc2nnc(NC(=O)c3ccc(S(=O)(=O)N4CCOCC4)cc3)s2)cc1 ?
aDG glyco act: 0; proCasp3 act: 4; NR3A LBD binder: 28*; procasp7 counter: 6; MPTP block: 2

Results for O=C(Nc1ccc(-c2nc3ccccc3[nH]2)cc1)c1ccccc1NS(=O)(=O)c1ccc(F)cc1 ?
aDG glyco act: 0; proCasp3 act: -6; NR3A LBD binder: 30*; procasp7 counter: 15; MPTP block: 50

How did COc1cc(/C=C/C(=O)OCC(=O)N2CC(C)OC(C)C2)ccc1OCC#N (configuration not stated) do in these assays?
aDG glyco act: 0; MPTP block: -1

Results for O=[N+]([O-])c1ccc(N/N=C/c2cccc(O)c2O)cc1 ?
aDG glyco act: 0; proCasp3 act: -4; NR3A LBD binder: 35*; procasp7 counter: -2; MPTP block: 7

How did COc1cc2nc(Nc3ccc(C)c(C)c3)nc(N)c2cc1OC do in these assays?
aDG glyco act: 0; proCasp3 act: 2; NR3A LBD binder: 16*; procasp7 counter: -5; MPTP block: -2

What do the screens show for `Cc1ccsc1/C=N/NC(=O)c1nnn(-c2nonc2N)c1CSc1ccccc1`?
aDG glyco act: 0; proCasp3 act: 5; NR3A LBD binder: 36*; procasp7 counter: 10; MPTP block: 0

What do the screens show for `O=C(Nc1ccc(-c2csc(Nc3cccc(C(F)(F)F)c3)n2)cc1)c1ccccc1`?
aDG glyco act: 0; proCasp3 act: 7; NR3A LBD binder: 25*; procasp7 counter: 15; MPTP block: 1

What do the screens show for `O=C(Nc1ccccc1)c1cccc(S(=O)(=O)Nc2ccccn2)c1`?
aDG glyco act: 0; proCasp3 act: 5; NR3A LBD binder: 16*; procasp7 counter: 0; MPTP block: 0

How did Cc1ccc2c(c1)S/C(=C\c1cccc[n+]1C)N2CCO do in these assays?
aDG glyco act: 0; proCasp3 act: -8; NR3A LBD binder: 2; procasp7 counter: -18; MPTP block: 0

How did Cc1ccc(NC(=O)c2cc3ccccc3o2)cc1Cl do in these assays?
aDG glyco act: 0; NR3A LBD binder: 35*; MPTP block: 1

How did Cc1nnc(SC(C)C(=O)Nc2ccc(Cl)cc2Cl)[nH]c1=O (configuration not stated) do in these assays?
aDG glyco act: 0; proCasp3 act: 5; NR3A LBD binder: 0; procasp7 counter: 2; MPTP block: 0

What do the screens show for `Cc1nc(N)sc1C(=O)N/N=C/c1ccc([N+](=O)[O-])cc1`?
aDG glyco act: 0; proCasp3 act: -3; NR3A LBD binder: -2; procasp7 counter: 4; MPTP block: 0

What do the screens show for `CC(C)(C)OC(=O)NCCc1onc(-c2ccccc2F)c1C(=O)O`?
aDG glyco act: 0; MPTP block: 1

How did N#Cc1cc2nc(O)c(O)nc2cc1[N+](=O)[O-] do in these assays?
aDG glyco act: 0; proCasp3 act: 0; NR3A LBD binder: -4; procasp7 counter: -11; MPTP block: 0

What do the screens show for `O=C1CC(N(CCc2ccccc2)C(=S)Nc2cc(Cl)ccc2Cl)C(=O)N1c1c(Cl)cccc1Cl` (configuration not stated)?
aDG glyco act: 2; proCasp3 act: 0; NR3A LBD binder: 16*; procasp7 counter: 9; MPTP block: -3

Results for O=C(Nc1ccccc1Cl)c1cc(C2CCCN(C(=O)c3ccccc3)C2)on1 (configuration not stated) ?
aDG glyco act: 0; MPTP block: 0

Results for O=C(Nc1ccc(F)cc1)Nc1ccc2c(c1)CCC2 ?
aDG glyco act: 1; proCasp3 act: -2; NR3A LBD binder: 8; procasp7 counter: 5; MPTP block: 23

How did CCCN1CCc2c(sc(NC(=O)CCS(=O)(=O)c3ccccc3)c2C(N)=O)C1 do in these assays?
aDG glyco act: 0; proCasp3 act: 3; NR3A LBD binder: 2; procasp7 counter: 6; MPTP block: -1

What do the screens show for `c1ccc2c3c([nH]c2c1)-c1[nH]ncc1CC3`?
aDG glyco act: 0; proCasp3 act: 2; NR3A LBD binder: 30*; procasp7 counter: 1; MPTP block: 16

What do the screens show for `CN(N=O)c1ccc(CC2CCc3ccccc32)cc1` (configuration not stated)?
aDG glyco act: 0; NR3A LBD binder: 15*; MPTP block: 2

Results for O=C(Nc1ccc2c(c1)CCC2)c1cc(S(=O)(=O)Nc2ccc(F)cc2)c(Cl)cc1Cl ?
aDG glyco act: 0; proCasp3 act: 1; NR3A LBD binder: 31*; procasp7 counter: -17; MPTP block: 25

How did COc1ccc(C=NOCC(=O)OCC(=O)Nc2ccc(OC)cc2)cc1 do in these assays?
aDG glyco act: 0; proCasp3 act: 9; NR3A LBD binder: 42*; procasp7 counter: 2; MPTP block: -2

Results for COc1ccccc1NC(=O)Nc1nc(CC(=O)Nc2cccc(F)c2)cs1 ?
aDG glyco act: 0; proCasp3 act: -7; NR3A LBD binder: 28*; procasp7 counter: 10; MPTP block: 1
